# Tests used:
# [1] = Apparent oral clearance in healthy human at 40 mg, po administered as single ascending doses as solution during 10 hrs overnight fasting state; type: ADME, organism-based; conditions: in vivo
# Method in brief: (§1)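 Single ascending oral doses in healthy Caucasian men, given fasted (10-h overnight) with 240 ml water: 10, 20, 30 or 40 mg as oral solution, or 80 mg as IR tablets. Parent plasma levels by LC/MS-MS over 0.25–14 h. Noncompartmental analysis: kel by terminal-phase least-squares regression, AUC extrapolated to infinity, CL/F = dose/AUC, V/F = CL/F÷kel.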
# [2] = (§2) Apparent oral clearance in healthy human at 80 mg, po administered as four 20 mg immediate release tablets daily for 3 days during 10 hrs overnight fasting state measured after 3 day; type: ADME, organism-based; conditions: in vivo
# Method in brief: (§3)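 Healthy Caucasian males took 40 mg (2×20-mg IR tablets) or 80 mg (4 tablets) orally daily for 3 days after a 10-h fast. Plasma parent drug was measured by LC/MS-MS from predose to 14 h after the first and third doses. Noncompartmental analysis: AUC by log-linear trapezoid extrapolated via kel, CL/F = dose/AUC, V/F = CL/F÷kel, geometric means.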
# [3] = Apparent oral clearance in healthy human at 40 mg, po administered as two 20 mg immediate release tablets daily for 3 days during 10 hrs overnight fasting state measured after 1 day; type: ADME, organism-based; conditions: in vivo; method in brief: as §3
# Homo sapiens [4] = test: Toxicity in healthy human assessed as decrease in alanine aminotransferase level at 80 mg, po administered daily for 3 days as four 20-mg immediate-release tablets during 10 hrs overnight fasting state measured after 2 days last post treatment; type: organism-based; conditions: in vivo, 48 h
# [5] = Half life in healthy human plasma at 80 mg, po administered as four 20 mg immediate release tablets daily for 3 days during 10 hrs overnight fasting state measured after 3 day; type: ADME, organism-based
# Method in brief: (§4)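 Healthy Caucasian males took tablets once daily for 3 days with 240 ml water after a 10-h fast. Heparinised blood was drawn predose and at 0.25–14 h after the first and last doses. Plasma parent drug and metabolites M1–M3 were measured by LC/MS-MS (MRM, deuterated internal standard). Noncompartmental analysis gave Cmax observed, t1/2 = 0.693/kel and MRT = AUMC/AUC. Values are geometric means.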
# Homo sapiens [6] = test: Toxicity in healthy human assessed as occurrence of changes in electrocardiogram parameters at 80 mg, po administered daily for 3 days as four 20-mg immediate-release tablets during 10 hrs overnight fasting state; type: organism-based; conditions: in vivo
# Method in brief: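 Healthy Caucasian men received single ascending doses (10–40 mg solution, 80 mg tablets) or 3-day daily tablet courses, all fasting, with randomized placebo controls. Supine blood pressure, heart rate and resting 12-lead ECG were recorded before and after dosing.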
# [7] = Mean residence time in healthy human at 80 mg, po administered as four 20 mg immediate release tablets daily for 3 days during 10 hrs overnight fasting state measured after 1 day; type: ADME, organism-based; conditions: in vivo; method in brief: as §4
# [8] = Apparent volume of distribution with respect to the bioavailability in healthy human at 30 mg, po administered as single ascending doses as solution during 10 hrs overnight fasting state; type: ADME, organism-based; conditions: in vivo, read-out: Vc/F; method in brief: as §1
# [9] = AUC in healthy human plasma at 80 mg, po administered as four 20 mg immediate release tablets daily for 3 days during 10 hrs overnight fasting state measured after 3 day; type: ADME, organism-based; set-up: time < 10 hr, dose 80 mg, route oral; method in brief: as §3
# [10] = Apparent volume of distribution with respect to the bioavailability in healthy human at 40 mg, po administered as two 20 mg immediate release tablets daily for 3 days during 10 hrs overnight fasting state measured after 3 day; type: ADME, organism-based; conditions: in vivo, read-out: Vc/F; method in brief: as §3
# [11] = Cmax in healthy human plasma at 80 mg, po administered as single immediate release tablets during 10 hrs overnight fasting state; type: ADME, organism-based; set-up: dose 80 mg, route oral
# Method in brief: (§5)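 Healthy Caucasian male volunteers, single oral dose with 240 ml water after a 10-h overnight fast. Heparinised venous blood was drawn predose and at 0.25–14 h. Plasma was stored frozen. Parent drug and metabolites M1–M3 were measured by LC/MS-MS (MRM, deuterated internal standard). Noncompartmental analysis gave Cmax observed, t1/2 = 0.693/kel (terminal regression) and MRT = AUMC/AUC. Values are geometric means.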
# Homo sapiens [12] = test: Toxicity in healthy human assessed as increase in glutamate dehydrogenase level at 80 mg, po administered daily for 3 days as four 20-mg immediate-release tablets during 10 hrs overnight fasting state measured after 24 hrs last post treatment; type: organism-based; conditions: in vivo
# Homo sapiens [13] = test: Toxicity in healthy human assessed as occurrence of adverse event at 80 mg, po administered daily for 3 days as four 20-mg immediate-release tablets during 10 hrs overnight fasting state; type: organism-based; conditions: in vivo
# Method in brief: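 3-day daily oral tablet dosing in healthy Caucasian men (8 active, 4 placebo per dose). Adverse events were collected by open questioning and spontaneous report. Severity was graded mild (daily activities unaffected), moderate (some interference) or severe (activities not completed).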
# [14] = as §2; type: ADME, organism-based; conditions: in vivo; method in brief: as §3; remark: listed apart in the source
# [15] = Half life in healthy human plasma at 20 mg, po administered as single ascending doses as solution during 10 hrs overnight fasting state; type: ADME, organism-based; method in brief: as §5
# [16] = Mean residence time in healthy human at 80 mg, po administered as four 20 mg immediate release tablets daily for 3 days during 10 hrs overnight fasting state measured after 3 day; type: ADME, organism-based; conditions: in vivo; method in brief: as §4
# [17] = Tmax in healthy human plasma at 80 mg, po administered as four 20 mg immediate release tablets daily for 3 days during 10 hrs overnight fasting state measured after 3 day; type: ADME, organism-based
# Method in brief: (§6)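 Healthy Caucasian men (8 active, 4 placebo per dose) dosed with tablets daily for 3 days after 10-h fast. Lithium-heparin plasma sampled predose and 0.25–14 h after day-1 and day-3 doses, stored frozen. Parent and M1–M3 quantified by LC/MS-MS in positive-ion MRM. Tmax taken directly from observed individual data.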
# [18] = Cmax in healthy human plasma at 30 mg, po administered as single ascending doses as solution during 10 hrs overnight fasting state; type: ADME, organism-based; set-up: dose 30 mg, route oral; method in brief: as §5
# [19] = Apparent volume of distribution with respect to the bioavailability in healthy human at 10 mg, po administered as single ascending doses as solution during 10 hrs overnight fasting state; type: ADME, organism-based; conditions: in vivo, read-out: Vc/F; method in brief: as §1
# [20] = Half life in healthy human plasma at 80 mg, po administered as single immediate release tablets during 10 hrs overnight fasting state; type: ADME, organism-based; method in brief: as §5
# Plasma = test: Ratio of Ratio of AUC (0 to infinity) in healthy human plasma at 40 mg, po administered as two 20 mg immediate release tablets daily for 3 days during 10 hrs overnight fasting state measured after 1 day to Ratio of AUC (0 to infinity) in healthy human plasma at 40 mg, po administered as two 20 mg immediate release tablets daily for 3 days during 10 hrs overnight fasting state measured after 3 day; type: ADME, organism-based; conditions: in vivo
# Method in brief: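 Healthy Caucasian men took tablets daily for 3 days with 240 ml water after 10-h fast. Plasma sampled 0.25–14 h after first and last doses, artemisone measured by LC/MS-MS. Accumulation ratio is Cmax or AUC0-∞ after last dose divided by that after first dose. Noncompartmental analysis, geometric means with 95% CI.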
# [21] = Cmax in healthy human plasma at 10 mg, po administered as single ascending doses as solution during 10 hrs overnight fasting state; type: ADME, organism-based; set-up: dose 10 mg, route oral; method in brief: as §5
# [22] = Tmax in healthy human plasma at 80 mg, po administered as four 20 mg immediate release tablets daily for 3 days during 10 hrs overnight fasting state measured after 1 day; type: ADME, organism-based; method in brief: as §6
# [23] = Mean residence time in healthy human at 40 mg, po administered as single ascending doses as solution during 10 hrs overnight fasting state; type: ADME, organism-based; conditions: in vivo; method in brief: as §5
# [24] = Mean residence time in healthy human at 10 mg, po administered as single ascending doses as solution during 10 hrs overnight fasting state; type: ADME, organism-based; conditions: in vivo; method in brief: as §5
# [25] = Half life in healthy human plasma at 40 mg, po administered as single ascending doses as solution during 10 hrs overnight fasting state; type: ADME, organism-based; method in brief: as §5
compound,measurement,setting,value
C[C@H]1[C@H](N2CCS(=O)(=O)CC2)O[C@@H]2O[C@@]3(C)CC[C@H]4[C@H](C)CC[C@@H]1[C@@]24OO3 [ARTEMIFONE],CL/F,[1],5640 mL/min
same,CL/F,[2],3950 mL/min
same,CL/F,[3],3630 mL/min
same,Activity,Homo sapiens [4],Non-toxic
same,half-life,[5],3.07 h
same,Activity,Homo sapiens [6],Non-toxic
same,MRT,[7],3.3 h
same,Vd/F,[8],26.6 L/kg
same,AUC at 10 h,[9],337 ng·h/mL
same,Vd/F,[10],16.1 L/kg
same,Cmax,[11],140 ng/mL
same,Activity,Homo sapiens [12],Non-toxic
same,Activity,Homo sapiens [13],Non-toxic
same,CL/F,[14],3950 mL/min
same,half-life,[15],3.48 h
same,MRT,[16],3.53 h
same,Tmax,[17],1.5 h
same,Cmax,[18],50.5 ng/mL
same,Vd/F,[19],8.93 L/kg
same,half-life,[20],2.79 h
same,Ratio,Plasma,104%
same,Cmax,[21],40 ng/mL
same,Tmax,[22],1.5 h
same,MRT,[23],2.39 h
same,MRT,[24],0.98 h
same,half-life,[25],3.54 h
